Hits are enriched below; roughly 1.9% of the tested compounds scored in any of these assays.
Tn6 DDE FP – inhibitors of Tn6 peptide binding to fibrin DD(E), primary screen, biochemical, fluorescence polarization, human fibrin, Tn6 probe | Fibrinogen beta chain (Homo sapiens), P02675 | Fibrin DD(E) TRITC-Tn6 fluorescence polarization displacement | inhibition, % at 8.3 µM | hit rate 0.21% among 370,000;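 active = inhibition above a per-campaign cutoff: mean of compounds within control limits plus 3 SD, cut at about 15% in these data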;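 also: 0% = median of all compound wells on the plate and 100% = blocking peptide control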
LEDGF integ inh – blockers of LEDGF/p75-dependent integrase strand transfer – biochemical, TR-FRET, high throughput, primary screen; inhibition, % at 3.7 µM; TR-FRET IN-LEDGF/p75 DNA integration, Eu/Cy5; hit rate 0.64% among 370,000;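 active = inhibition above the screen-wide mean plus 3 SD, cut at about 13% in these data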;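 also: signal is the Cy5 over europium emission ratio at 671 and 618 nm; 0% = plate median of compound wells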
DDE Tn7 FP inh – inhibitors of Tn7 peptide binding to fibrin DD(E), primary screen, biochemical, fluorescence polarization, human fibrin, Tn7 probe; Fibrinogen beta chain (Homo sapiens), P02675; inhibition, % at 8.3 µM; FP displacement of FITC-Tn7 peptide from fibrin DD(E); 0% = median of compound wells per plate; hit rate 0.13% among 370,000;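 active = inhibition above the mean of compounds falling within the control limits plus 3 SD of them, cut at about 14% in these data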;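 also: 0% = plate median of compound wells and 100% = 10 µM Aha-Tn7 peptide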
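Measure: % inhibition scaled between sample-field median and high-control FP; Test system: human fibrin DD(E); Quantity: 2 µM final DD(E) protein; Doses: one dose, 8.3 µM nominal; Schedule: compound with protein 10 min, then 3 h after probe, room temperature; Detection: fluorescence polarization; Medium: Tris buffer with calcium and detergent, pH 7.8.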
UHRF1 binding – UHRF1 methylated DNA binding inhibitors, primary screen, counter-screen for MBD2 inhibitor project, biochemical, TR-FRET, human UHRF1, single concentration. UHRF1 binding to methylated oligo. inhibition, % at 4.4 µM. hit rate 0.75% among 370,000; in the data active = inhibition above about 21%;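 also: UHRF1 SRA domain binding a hemimethylated CpG hairpin DNA probe; 0% = median of test compound wells and 100% = reference inhibitor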
Target sequence (Q96T88 whole entry, looked up, the tested form may be a part): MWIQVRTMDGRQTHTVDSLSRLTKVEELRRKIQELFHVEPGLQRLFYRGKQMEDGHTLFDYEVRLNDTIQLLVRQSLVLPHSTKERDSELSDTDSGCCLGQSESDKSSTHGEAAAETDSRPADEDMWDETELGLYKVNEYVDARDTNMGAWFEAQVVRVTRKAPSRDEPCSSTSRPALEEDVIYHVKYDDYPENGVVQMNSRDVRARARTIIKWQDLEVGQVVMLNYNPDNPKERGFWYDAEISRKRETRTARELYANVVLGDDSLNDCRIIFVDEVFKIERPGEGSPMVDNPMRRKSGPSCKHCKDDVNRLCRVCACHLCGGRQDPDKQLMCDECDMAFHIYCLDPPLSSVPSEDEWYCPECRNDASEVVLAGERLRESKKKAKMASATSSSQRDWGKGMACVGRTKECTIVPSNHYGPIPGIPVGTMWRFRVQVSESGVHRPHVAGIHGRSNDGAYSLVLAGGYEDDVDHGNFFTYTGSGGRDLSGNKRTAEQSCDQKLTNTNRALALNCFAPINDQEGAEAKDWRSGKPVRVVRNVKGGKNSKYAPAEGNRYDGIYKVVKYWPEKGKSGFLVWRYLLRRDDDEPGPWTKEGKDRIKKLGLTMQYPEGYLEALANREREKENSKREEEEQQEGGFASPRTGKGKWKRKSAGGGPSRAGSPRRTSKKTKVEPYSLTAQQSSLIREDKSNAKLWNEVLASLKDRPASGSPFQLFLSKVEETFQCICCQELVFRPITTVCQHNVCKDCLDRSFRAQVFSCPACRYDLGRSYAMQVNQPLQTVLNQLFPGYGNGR
TDP2 inh – human TDP2 enzyme inhibitors, primary screen, biochemical, epi absorbance, recombinant enzyme | T5PNP hydrolysis, p-nitrophenol absorbance 415 nm | inhibition, % at 12.8 µM | hit rate 0.34% among 370,000 | Tyrosyl-DNA phosphodiesterase 2 (Homo sapiens), O95551;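 active = inhibition above the mean of all tested compounds plus 3 SD, set per campaign, cut at about 25% in these data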;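 also: 0% = DMSO with enzyme and 100% = buffer with substrate but no TDP2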
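Test system: Human TDP2 enzyme | Reagent: 5 mM T5PNP | Compound dosing: 12.8 µM single point, 1% DMSO | Incubation: Enzyme reaction with compound for 2 h at 37 °C | Technique: p-Nitrophenol epi absorbance | Read-out: % inhibition relative to enzyme-containing and enzyme-free wells | Benchmarks: High control without enzyme, low control DMSO plus TDP2 | Replicates: Singlicate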
MBD2 inh – inhibitors of MBD2 binding to methylated DNA, primary screen, biochemical, TR-FRET, DNA-binding domain, human | MBD2 binding to methylated oligonucleotide | hit rate 0.31% among 370,000 | inhibition, % at 4.4 µM | Methyl-CpG-binding domain protein 2 (Homo sapiens), Q9UBB5 | AID 686964, 2013; in the data active = inhibition above about 13%
The depositor's hits bear a star.

SMILES	Tn6 DDE FP	LEDGF integ inh	DDE Tn7 FP inh	UHRF1 binding	TDP2 inh	MBD2 inh
NS(=O)(=O)c1ccc(-c2ccc(/C=N/NC(=O)c3ccc([N+](=O)[O-])cc3)o2)cc1	-1.4	-1.5	5.9	-2.9	0.7	-0.4
NNC(=O)C1CC1(c1ccccc1)c1ccccc1 (centres undefined)	1.3	-2.8	0.2	23.0*	3.5	4.8
CCCCCCOc1ccc(N2C(=O)CC(N3CCC(C(=O)OCC)CC3)C2=O)cc1 (centres undefined)	-0.8	-4.4	1.9	43.0*	-6.3	-0.9
Cc1ccc(S(=O)(=O)/N=C2/NC(=O)/C(=C\c3ccco3)S2)cc1	8.0	7.5	-0.4	7.4	4.0	-3.8
Fc1ccccc1CNc1ccc(Cl)c(Cl)c1	6.7	-2.9	-6.5	25.3*	-5.3	1.4
Cc1cc(NC(=O)CSc2nc(CC(C)(C)C)nc3c2c(=O)n(C)c(=O)n3C)no1	-3.3	2.1	-2.5	21.7*	-1.6	2.9
Cc1c(C(Nc2ccccn2)c2ccccc2)c(=O)n(-c2ccccc2)n1C (centres undefined)	8.7	-0.9	0.2	21.8*	9.4	7.7
O=C(OCC(=O)N1CCCc2ccccc21)c1ccc(Br)o1	1.5	-1.8	-4.8	-1.3	4.9	-5.2
CSc1nnc2c(n1)C[C@H](c1ccccc1)[C@@H](C)[C@@H](C(=O)N1CCCC1)C2	9.5	-1.0	3.1	-3.4	3.7	1.9
CCCCn1c(N)c(N(CCOC)C(=O)c2ccc(N(C)S(=O)(=O)c3ccc(C)cc3)cc2)c(=O)[nH]c1=O	2.1	-1.3	-3.0	0.5	-2.2	-1.1
COC(=O)c1cc2c(c3c4ccccc4n(S(=O)(=O)c4ccccc4)c13)C(=O)N(C)C2	3.9	-5.8	1.6	-2.2	-0.8	-2.6
O=C(O)CC1c2ccccc2CCN1S(=O)(=O)c1cccs1 (centres undefined)	0.9	-3.8	-0.7	23.8*	-16.4	7.7
C=CC[C@@H]1NN2C(=O)[C@@H](CCc3ccccc3)[C@@H]3c4ccccc4C=NN3[C@@H]2c2ccccc21	-3.1	2.3	6.2	83.5*	10.7	4.5
CC(C)CN1CCN(Cc2cn(C)c3ccccc23)CC1CCO (centres undefined)	-5.0	-0.7	-2.3	25.7*	-13.3	0.4
NC(=O)C[n+]1cccc(CNC(=O)c2ccc(OC(F)F)cc2)c1	5.9	-5.3	2.9	77.3*	-4.4	4.5
COC(=O)[C@]1(C#N)CC(=O)N(CC(C)C)[C@@H]1c1ccccc1	2.9	-2.4	0.8	-0.4	0.3	2.9
Cc1[nH]c2ccccc2c1SCC(=O)N1CCC(C)CC1	0.9	-0.6	-3.6	25.1*	7.0	1.8
O=C1NN(c2ccccc2)C(=O)/C1=C/c1ccc(-c2ccc(Cl)c(C(=O)O)c2)o1	1.0	4.7	4.0	22.9*	-7.1	0.3
CN(C)S(=O)(=O)c1cccc(C(=O)OCC(=O)Nc2ccccc2OC(F)F)c1	1.8	1.0	-6.6	6.1	-3.3	3.7
CCOc1ccc(-n2ccnc(SCC(=O)NCCc3ccccc3)c2=O)cc1	4.5	1.5	5.2	-3.4	-1.7	-2.8
C[C@H](CO)N1C[C@H](C)[C@@H](CN(C)S(C)(=O)=O)OCc2cn(nn2)CCCC1=O	1.0	0.1	-0.2	4.8	-3.1	-7.2
O=C(N[C@H](Cc1ccccc1)C(=O)O)[C@H]1O[C@@H](n2ccc(=O)[nH]c2=O)[C@H](O)[C@@H]1O	-9.2	-2.8	-3.9	1.9	1.4	5.1
COC(=O)C1=C(C)N(Cc2ccccc2C(F)(F)F)C(=NCc2ccc(C(F)(F)F)cc2)NC1CCc1ccccc1 (centres undefined)	-0.5	-3.9	-2.5	0.9	-4.7	5.4
